One compound from ChEMBL document CHEMBL4229460, “Design and biological evaluation of novel hybrids of 1, 5-diarylpyrazole and Chrysin for selective COX-2 inhibition” (Bioorg Med Chem, 2018) can be followed below.

SMILES strings stand for the structures.

For one experiment, the system named is A549. The experiment is described as follows: Antiproliferative activity against human A549 cells after 48 hrs by MTT assay. It counts as functional, cell-based. The following applies: A549, 48 h. In short, it runs like this: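 Cells kept in DMEM with 10% FBS, penicillin/streptomycin, 37 °C, 5% CO₂. Seeded at 5 × 10⁴ cells/well and allowed to adhere 12 h. Exposed to 0, 0.1, 1, 10 and 100 μM (final) for 48 h. Viability read by MTT reduction at OD 570 nm with 630 nm reference. IC50 reported as mean ± SD of three independent experiments.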

Experiment [1] relates to HeLa. The experiment is described as follows: Induction of apoptosis in human HeLa cells assessed as live cells at 10 uM after 24 hrs by Annexin-V-FITC/propidium iodide staining based flow cytometry (reference value: 94.6%). The class given is functional. In short, it runs like this:
(§1)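 HeLa seeded at 2 × 10⁵ cells/well. Dose series was 0, 1.25, 2.5, 5 and 10 μM for 24 h; time course was 5 μM for 12, 24, 36 or 48 h. Trypsinized and washed in ice-cold PBS, then stained in binding buffer with Annexin V-FITC and PI for 10 min in the dark. Flow cytometry scored early (Annexin⁺/PI⁻) and late (Annexin⁺/PI⁺) apoptotic cells.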

Experiment [2] has as its system HeLa. The experiment is described as follows: Induction of apoptosis in human HeLa cells assessed as late apoptotic cells at 5 uM after 36 hrs by Annexin-V-FITC/propidium iodide staining based flow cytometry (reference value: 2.57%). The class given is functional. In short, it runs like this:
as §1

Experiment [3] has as its system HeLa. The experiment in a line: Induction of apoptosis in human HeLa cells assessed as early apoptotic cells at 5 uM after 48 hrs by Annexin-V-FITC/propidium iodide staining based flow cytometry (reference value: 1.24%). The class given is functional. The method, boiled down: as §1
Experiment [4] concerns HeLa. The experiment is described as follows: Induction of apoptosis in human HeLa cells assessed as necrotic cells at 5 uM after 48 hrs by Annexin-V-FITC/propidium iodide staining based flow cytometry (reference value: 1.12%). It counts as functional. The method, boiled down: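 HeLa cells in DMEM with 10% FBS, penicillin/streptomycin, 37 °C, 5% CO₂; seeded 2 × 10⁵ cells/well in six-well plates, treated at 0, 1.25, 2.5, 5 and 10 μM for 24 h, or at 5 μM for 12, 24, 36 or 48 h. Cells trypsinized, washed in ice-cold PBS, stained in binding buffer with Annexin V-FITC and PI for 10 min in the dark, then analyzed by flow cytometry.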

The test system of experiment [5] is HeLa. The experiment is described as follows: Disruption of mitochondrial membrane potential in human HeLa cells assessed as collapse of the mitochondrial membrane potential at 10 uM after 12 hrs by JC1 staining based flow cytometry (reference value: 0.768%). It counts as functional.
Experiment [6] deals with HeLa. The experiment is described as follows: Disruption of mitochondrial membrane potential in human HeLa cells assessed as intact mitochondrial membrane at 10 uM after 12 hrs by JC1 staining based flow cytometry (reference value: 99.2%). It counts as functional.

In the case of `COc1ccc(-c2cc(COC(=O)COc3cc(O)c4c(=O)cc(-c5ccccc5)oc4c3)nn2-c2ccc(C)cc2)cc1`, in the experiment with A549, half-maximal inhibition (IC50) required 6.41 µM. The Activity is given as 51.4% with HeLa [1]; 7.82% in the experiment on HeLa [2]; 73.2% in the experiment with HeLa [3]; 1.43% in the experiment on HeLa [4]; 13.3% in the experiment with HeLa [5]; 86.5% in the experiment on HeLa [6].
